In series [1] the test system is Human immunodeficiency virus 2. Kind of series: Antiviral activity against HIV2 ROD infected in human CEM/0 cells assessed as inhibition of virus-induced cytopathicity after 4 to 5 days. The following applies: Human immunodeficiency virus 2, ISOLATE ROD, CCRF-CEM. Type of series: functional, organism-based. Background: Protection from cytopathic effect is a common read-out in antiviral testing.

Series [2] is described as follows: Cytotoxicity against human CEM/0 cells. The series is classed as cell-based, CCRF-CEM. Put shortly:
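Proliferation of CEM cells measured by Coulter particle counting across a range of compound concentrations. CC50 is the concentration inhibiting cell proliferation by 50%.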

In series [3] the test system is Human immunodeficiency virus 2. Kind of series: Antiviral activity against HIV2 ROD infected in human CEM/TK- cells assessed as inhibition of virus-induced cytopathicity after 4 to 5 days. The following applies: Human immunodeficiency virus 2, ISOLATE ROD. Type of series: functional, organism-based.
The subject of series [4] is Moloney murine sarcoma virus. The experiment in a line: Antiviral activity against murine sarcoma virus infected in murine C3H/3T3 cells assessed as inhibition of virus-induced cell transformation.
Series [5] concerns Human immunodeficiency virus 1. The experiment in a line: Antiviral activity against HIV1 3B infected in human CEM/0 cells assessed as inhibition of virus-induced cytopathicity after 4 to 5 days. The series is classed as functional, organism-based. Conditions: Human immunodeficiency virus 1, 3B, CCRF-CEM.

A value given as a limit tells only on which side of the number the result lay.

Turning to `COC(=O)[C@H](C)N[P@](=O)(OC[C@@H]1C=C[C@H](n2cc(C)c(=O)[nH]c2=O)O1)Oc1ccc(C)cc1`, the EC50 (as a rule, the concentration needed to bring the measured effect to its halfway point) in series [1] came to 140 nM; in series [3] it was 32 nM; in series [4], 1800 nM; in series [5], 120 nM. The CC50 (in general, the concentration giving 50% cytotoxicity) in series [2] came out at 79000 nM.

Turning to `COC(=O)[C@H](C)N[P@@](=O)(OC[C@@H]1C=C[C@H](n2cc(C)c(=O)[nH]c2=O)O1)Oc1ccc(C)cc1`, the EC50 in series [1] worked out at 460 nM; in series [3], 2100 nM; in series [4], 1800 nM; in series [5], 820 nM. Moreover, the CC50 in series [2] was above 250000 nM.

For `COC(=O)[C@H](C)N[P@](=O)(OC[C@@H]1C=C[C@H](n2cc(C)c(=O)[nH]c2=O)O1)Oc1ccc(OC)cc1`, the EC50 was determined as 140 nM in series [1], 48 nM in series [3], 2000 nM in series [4] and 150 nM in series [5]. For the same molecule, the CC50 in series [2] was 77000 nM.

In the case of `COC(=O)[C@H](C)N[P@@](=O)(OC[C@@H]1C=C[C@H](n2cc(C)c(=O)[nH]c2=O)O1)Oc1ccc(OC)cc1`, the EC50 in series [1] is 860 nM; in series [3], 1900 nM; in series [4] it was 5300 nM; in series [5], 1100 nM. The same molecule registered a CC50 in series [2] of 235000 nM.

Consider `COC(=O)[C@H](C)N[P@](=O)(OC[C@@H]1C=C[C@H](n2cc(C)c(=O)[nH]c2=O)O1)Oc1ccccc1C`, for which the EC50 in series [1] was 1100 nM; in series [3] it was 1900 nM; in series [4], 9800 nM; in series [5], 1300 nM. The molecule further showed a CC50 in series [2] above 250000 nM.

With `COC(=O)[C@H](C)N[P@@](=O)(OC[C@@H]1C=C[C@H](n2cc(C)c(=O)[nH]c2=O)O1)Oc1ccccc1C`, the concentration giving a half-maximal response (EC50) was found to be 1300 nM in series [1], 2900 nM in series [3], 4000 nM in series [4] and 1300 nM in series [5]. Besides, the CC50 in series [2] is above 250000 nM.

For the molecule `COC(=O)[C@H](C)N[P@](=O)(OC[C@@H]1C=C[C@H](n2cc(C)c(=O)[nH]c2=O)O1)Oc1cccc2ccccc12`, the EC50 in series [1] was determined as 160 nM; in series [3], 130 nM; in series [4], 530 nM; in series [5], 150 nM. In series [2], this molecule registered a CC50 of 70000 nM.

In the case of `COC(=O)[C@H](C)N[P@@](=O)(OC[C@@H]1C=C[C@H](n2cc(C)c(=O)[nH]c2=O)O1)Oc1cccc2ccccc12`, the EC50 in series [1] worked out at 450 nM; in series [3] it was 250 nM; in series [4], 720 nM; in series [5], 120 nM. Moreover, in series [2], the CC50 is 107000 nM.

As for `Cc1cn([C@H]2C=C[C@@H](CO)O2)c(=O)[nH]c1=O` [STAVUDINE], the EC50 was 750 nM in series [1], 132000 nM in series [3], 2500 nM in series [4] and 840 nM in series [5]. Also, the 50% cytotoxic concentration (CC50) in series [2] was above 250000 nM.

The values above are taken from ChEMBL document CHEMBL1275367, “Diastereoselective synthesis of aryloxy phosphoramidate prodrugs of 3'-deoxy-2',3'-didehydrothymidine monophosphate” (J Med Chem, 2010).
